OX1R antag-1 = antagonists of human orexin 1 receptor | inhibition, % at 5 µM | O43613 | CHO/OX1R cells, Fluo-8 calcium fluorescence, orexin A | 330,000 compounds, 0.43% hits;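 active = inhibition above its plate's threshold, mean inhibition of all tested compounds on the plate plus 3 SD, cut at about 37% in these data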;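 also: 0% = orexin A challenge wells and 100% = SB-334867-A antagonist wells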
Target sequence (O43613 whole entry, looked up): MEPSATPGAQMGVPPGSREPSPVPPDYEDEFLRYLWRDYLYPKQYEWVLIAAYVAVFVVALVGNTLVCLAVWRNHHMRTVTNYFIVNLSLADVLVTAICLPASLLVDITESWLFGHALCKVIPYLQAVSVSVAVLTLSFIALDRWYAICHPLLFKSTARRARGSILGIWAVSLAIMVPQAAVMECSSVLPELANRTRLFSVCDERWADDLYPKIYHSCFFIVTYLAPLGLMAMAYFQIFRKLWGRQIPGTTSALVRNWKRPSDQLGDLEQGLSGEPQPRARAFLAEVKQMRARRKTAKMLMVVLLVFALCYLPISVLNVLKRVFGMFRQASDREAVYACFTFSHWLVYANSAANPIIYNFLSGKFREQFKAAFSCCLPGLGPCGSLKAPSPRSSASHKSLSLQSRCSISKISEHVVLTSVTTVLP
OX1R antag-2 = blocks the human orexin 1 receptor | O43613 | OX1R-expressing cells, FRET antagonist read-out | inhibition, % at 6.6 µM | 330,000 compounds, 1.8% hits | AID 485270; in the data active = inhibition mostly above about 38%, no sharp cut-off; inactive = mostly below about 40%;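 also: 0% = agonist challenge alone and 100% = reference antagonist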
GalR3 antagonist = blocks the human galanin receptor 3; 360,000 compounds, 0.44% hits; O60755; AID 651719; inhibition, % at 3 µM; HEK293 GalR3-CNG cAMP membrane potential fluorescence; galR3 body fused to GalR1 C-terminus;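 active = inhibition above the screen-wide average plus 3 SD, cut at about 13% in these data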;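 also: forskolin and galanin both at EC90 stimulate the cells; cAMP rise reported by CNG channel membrane potential dye signal; 0% = forskolin plus galanin with DMSO and 100% = forskolin alone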
CHO parental Ca = counter-screen: ATP calcium response change in parental CHO cells; parental CHO-K1, ATP-induced calcium, Fluo-8 fluorescence; inhibition, % at 5.6 µM; 330,000 compounds, 0.63% hits; AID 463079;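 active = inhibition above that plate's mean sample inhibition plus 3 SD, cut at about 26% in these data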;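 also: 0% = ATP-challenged DMSO wells and 100% = DMSO wells without ATP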
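material = parental CHO cells | also added = ATP as calcium-mobilizing challenge | dosing = single point at 5.6 µM | detection = intracellular calcium via Fluo-8 no-wash fluorescent dye | read-out = % inhibition | benchmarks = low control ATP plus DMSO, high control DMSO only | repeats = one well per compound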
TAAR1 antagonist = antagonists of human TAAR1 | Q96RJ0 | CHO RD-HGA16 TAAR1, Fluo-8 calcium fluorescence, antagonist | inhibition, % at 3 µM | 360,000 compounds, 1.5% hits;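 active = inhibition above a per-plate cutoff, the mean inhibition of test compounds on that plate plus 3 SD, cut at about 49% in these data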;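 also: 0% = DMSO plus EC80 beta-PEA response and 100% = DMSO alone without agonist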
Target sequence (Q96RJ0 whole entry, looked up): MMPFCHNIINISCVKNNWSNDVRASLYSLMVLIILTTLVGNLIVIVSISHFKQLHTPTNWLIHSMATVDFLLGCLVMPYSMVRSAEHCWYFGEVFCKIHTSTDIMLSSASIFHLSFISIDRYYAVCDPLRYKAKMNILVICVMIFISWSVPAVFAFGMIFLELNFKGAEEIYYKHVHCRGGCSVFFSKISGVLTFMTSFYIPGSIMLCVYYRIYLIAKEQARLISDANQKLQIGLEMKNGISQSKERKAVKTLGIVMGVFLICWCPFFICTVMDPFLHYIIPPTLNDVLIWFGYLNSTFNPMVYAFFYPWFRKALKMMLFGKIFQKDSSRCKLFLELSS
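System: CHO RD-HGA16 cells bearing hTAAR1. Reagent: EC80 β-phenethylamine stimulus. Schedule: seeding 17-24 h prior, 75-min 37 °C, 30-min RT dye loading. Signal: Fluo-8 intracellular calcium dye fluorescence, real-time kinetic reads. Read-out: % inhibition from peak post-agonist over basal fluorescence ratio. Benchmarks: vehicle wells and EC80 agonist wells. Replicates: n of 1.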
TAAR1 ag = human TAAR1 agonism | Q96RJ0 | 360,000 compounds, 0.99% hits | activation, % at 3 µM | AID 624467 | CHO RD-HGA16 TAAR1, Fluo-8 calcium fluorescence; vehicle wells 0%, saturating PEA agonist 100%;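 active = activation above the mean activation of all test compounds in the run plus 3 SD, cut at about 38% in these data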
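System: CHO RD-HGA16 cells carrying human TAAR1 plus Gα16; Incubation: 17-24 h seeding, 75 min 37 °C dye, 30 min RT; Measured by: Fluo-8 fluorescence, 5 s baseline then 140 s kinetic read; Control set: DMSO and PEA EC100; Replication: single well for each compound.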
TAAR1 ag conf = human TAAR1 agonism, confirmed | activation, % at 3 µM | 2,400 compounds, 82% hits | AID 651783 | CHO RD-HGA16 TAAR1, Fluo-8 calcium fluorescence; scaled: DMSO 0%, maximal phenethylamine 100% | shares compounds with TAAR1 ag;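 active = activation above a cutoff set at the run's mean compound activation plus 3 SD, cut at about 39% in these data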
Ga16 ag counter = counter-screen for TAAR1 agonists: nonselective agonists in parental cells; CHO-Ga16 parental, Fluo-8 calcium fluorescence; normalized to maximal ATP response, DMSO zero; shares compounds with TAAR1 ag; activation, % at 3 µM; 2,400 compounds, 50% hits;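 active = activation above the run cutoff, the mean activation over all tested wells plus 3 SD, cut at about 12% in these data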;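 also: 0% = DMSO wells and 100% = maximal ATP response on the peak over basal ratio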
TAAR1 desens = counter-screen for human TAAR1 agonists: agonists that desensitize TAAR1; shares compounds with TAAR1 ag; CHO RD-HGA16 hTAAR1, Fluo-8 calcium, beta-PEA response inhibition; inhibition, % at 3 µM; 2,400 compounds, 46% hits;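 active = inhibition above the run cutoff, the mean inhibition of all test compounds plus 3 SD, cut at about 49% in these data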;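 also: beta-PEA stimulus applied at its EC80; loss of beta-PEA calcium signal after compound pretreatment read as receptor desensitization; 0% = DMSO with beta-PEA at EC80 and 100% = DMSO alone without agonist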
Ga16 nonsel ant = nonselective Ga16 antagonism, counter-screen. shares compounds with TAAR1 ag. CHO-Ga16 ATP-induced calcium, Fluo-8 fluorescence. inhibition, % at 3 µM. 2,400 compounds, 39% hits. AID 651952;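 active = inhibition above the plate's mean compound inhibition plus 3 SD, computed per plate, cut at about 22% in these data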;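 also: 0% = EC80 ATP with DMSO and 100% = DMSO wells without ATP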
The depositor's hits bear a star; / = no result given. Only some compounds are listed: those with a hit (about 4.2% of all), similar ones and a draw of the others.

SMILES	OX1R antag-1	OX1R antag-2	GalR3 antagonist	CHO parental Ca	TAAR1 antagonist	TAAR1 ag	TAAR1 ag conf	Ga16 ag counter	TAAR1 desens	Ga16 nonsel ant
O=C(Cn1cnc2c(nnn2Cc2ccc(F)cc2)c1=O)OCc1ccccc1	8.1	8.2	-1.3	7.9	20.3	11.2	/	/	/	/
Cc1c(NCc2cc(Cl)ccc2O)c(=O)n(-c2ccccc2)n1C	-29.8	11.3	-4.0	1.3	25.5	49.7*	25.0	6.4	23.7	13.0
O=C1C(Cl)=C(NCCc2ccccc2)C(=O)N1CCc1ccccc1	-0.2	30.5	-0.3	-15.6	65.7*	43.2*	73.3*	8.8	83.2*	32.2*
C=CCNC(=O)CN1CCN(Cc2ccc3c(c2)OCO3)CC1	-19.4	-10.7	-1.2	5.3	-8.9	5.6	/	/	/	/
CC(C)N(C)c1ncnc2c1ncn2[C@H]1CN(CCc2ccccc2)C[C@@H](CO)O1	/	/	-9.0	/	-12.8	47.6*	62.8*	6.4	6.4	6.7
Cc1ccccc1NC(=S)NCCc1ccccc1	-6.6	-0.2	-2.4	-7.4	-12.6	48.7*	81.7*	2.0	39.2	2.5
NC(CCc1ccccc1)c1csc(NC(=O)Nc2cccc(C(F)(F)F)c2)n1 (stereo not drawn)	/	/	-6.9	/	36.5	48.6*	39.4*	19.4*	35.1	39.5*
Cc1cccc(-c2noc(CCC(=O)NCc3ccco3)n2)c1	-16.4	8.3	-1.6	-11.3	12.2	3.6	/	/	/	/
CC(C)OC(=O)CN1C(=O)S/C(=C/c2ccc(N3CCCCC3)o2)C1=O	-21.7	2.3	-3.1	-12.2	65.1*	63.3*	52.8*	55.5*	58.8*	64.1*
COc1ccc(N2CCN(C(=O)c3cc(-c4cccs4)nc4ccccc34)CC2)cc1	-23.4	24.8	-1.2	-9.4	29.9	17.6	/	/	/	/
COc1ccccc1/C=C1\SC(=S)N(CCC(=O)Nc2cccc(O)c2)C1=O	-9.2	-0.2	-9.6	-4.7	80.7*	62.9*	70.9*	32.5*	66.9*	40.0*
OCC1OC(n2cnc3c(NCCc4ccccc4)ncnc32)C(O)C1O (stereo not drawn)	-14.3	8.2	-2.5	-8.1	38.1	69.9*	75.1*	3.4	65.1*	6.0
O=C1/C(=C/c2ccc(N3CCCC3)cc2)NC(=S)N1C1CC1	106.0*	17.0	2.1	57.7*	99.1*	177.5*	58.4*	61.1*	70.8*	70.5*
Cn1c(=O)c([N+](=O)[O-])c(NC2CCS(=O)(=O)C2)c2ccccc21 (stereo not drawn)	7.0	15.0	-0.2	-2.8	-11.9	2.7	/	/	/	/
COc1cc2[nH]c(C(=O)N3CCc4ccccc4C3)cc2c(OC)c1OC	-17.6	-0.9	-1.2	-24.8	-12.0	44.1*	71.9*	4.7	16.9	7.6
CN1/C(=C\C=C2/SC(=S)N(CC(=O)O)C2=O)C(C)(C)c2ccccc21	76.6*	34.1	-1.1	69.4*	83.8*	234.7*	114.0*	121.4*	66.3*	61.2*
NCc1c(O)ccc2ccccc12	-9.1	3.8	-9.4	-8.7	/	/	/	1.8	/	7.5
CN(c1ccccc1C(=O)Nc1ccc(S(=O)(=O)N2CCCC2)cc1)S(C)(=O)=O	3.0	5.1	-5.2	-7.9	16.2	4.1	/	/	/	/
CCOC(=O)c1c(NS(=O)(=O)c2cccc(OC)c2)sc2c1CCC2	-19.6	5.1	-5.5	-15.9	10.1	54.8*	64.2*	53.6*	42.4	26.0*
CC1=CC2=NC(=O)/C(=C\c3cc(C)n(-c4ccc(F)cc4)c3C)C(=N)N2O1	-28.3	15.3	-4.0	-7.9	87.4*	42.8*	5.2	7.9	50.1*	37.7*
c1ccc(-c2cn(-c3ccccc3)c3[n+]2CCS3)cc1	-2.2	23.7	0.5	10.5	17.9	2.9	/	/	/	/
CCOC(=O)c1c(S(=O)(=O)N2CCN(C3CCCCC3)CC2)c(C)n(C)c1C	-18.2	19.2	0.5	-1.9	-3.9	-0.9	/	/	/	/
CC(CNC(=O)[C@H]1O[C@@H](n2cnc3c(=O)[nH]c(N)nc32)[C@H](O)[C@@H]1O)c1ccccc1 (stereo partly drawn)	/	/	0.2	/	66.5*	84.2*	94.4*	0.4	79.7*	-0.7
CCOC(=O)c1nc(SC)n(C)c1C(=O)OCC	/	/	-8.6	/	5.1	0.4	/	/	/	/
O=C(NC1CCCCC1)c1cc2c(cc1Cl)N1CCCCCC1=NS2(=O)=O	/	/	-3.6	/	-26.3	0.9	/	/	/	/
SMILES	OX1R antag-1	OX1R antag-2	GalR3 antagonist	CHO parental Ca	TAAR1 antagonist	TAAR1 ag	TAAR1 ag conf	Ga16 ag counter	TAAR1 desens	Ga16 nonsel ant
O=C(c1cn(-c2ccccc2)nc1-c1cccs1)N1CCOCC1	-9.8	6.6	-3.8	-5.7	9.7	5.2	/	/	/	/
COc1ccc(-c2nnn(CC(=O)N(CC(=O)NC3CCCC3)Cc3cccs3)n2)cc1OC	-17.3	13.2	1.8	-15.6	24.0	1.4	/	/	/	/
Cn1c(=O)[nH]c(=O)c2c1nc(CN1CCN(c3ccccc3F)CC1)n2CC(N)=O	-4.0	12.0	2.6	-1.0	-34.7	3.2	/	/	/	/
OCCNc1nc(Nc2cccc(O)c2)nc2ccccc12	-12.5	8.6	-9.0	-1.6	83.6*	96.8*	101.1*	1.0	97.7*	7.3
Cc1cc(C)c(O)c(NC(=S)NC(=O)Cc2ccccc2)c1	6.3	6.3	-8.2	-2.6	72.0*	95.4*	85.0*	47.7*	54.1*	36.8*
CC(C)CC(N)c1csc(NC(=O)C(c2ccccc2)c2ccccc2)n1 (stereo not drawn)	/	/	-9.5	/	66.2*	74.9*	75.2*	33.6*	72.7*	50.1*
OCCNc1nc(NCc2ccccc2)c2ccccc2n1	-21.4	3.6	-6.2	-6.0	-9.6	0.7	/	/	/	/
COCCNC(=O)C1CCCN(C(=O)c2cc(C)n(C(C)(C)C)n2)CC1 (stereo not drawn)	/	/	-2.8	/	-10.3	4.1	/	/	/	/
O=C(NC1CCCC1)C(c1ccncc1)N(Cc1ccccc1)C(=O)Cc1cccs1 (stereo not drawn)	-32.7	9.0	-1.8	-28.4	-10.7	10.2	/	/	/	/
Cc1cccc(CCNCc2c(C(=O)O)c(C)n(-c3ccccc3)c2C)c1	-34.6	0.2	-8.5	-29.1	6.4	58.0*	77.7*	0.5	43.8	2.9
O=C(Nc1nc2c(s1)CCc1ccccc1-2)c1cccs1	-48.5	33.6	-2.4	-20.0	-10.8	-5.7	/	/	/	/

Source: PubChem BioAssay (The Scripps Research Institute Molecular Screening Center)
